Reference: ChEMBL document CHEMBL1148452, “Fluoroartemisinin: trifluoromethyl analogues of artemether and artesunate” (J Med Chem, 2004)
Where “and” joins values, the source holds several entries; their conditions need not be identical. Equal values may be shown once.

Columns and labels:
[1] = Half-life at pH 1; format: ADME; settings: buffer
[2] = tested on: Mus musculus; assay: (§1) Percentage uM/kg); format: functional
Summary of the method: (§2)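 Female ICR (CD-1) mice (18–20 g) infected with P. berghei NK 173, following Peters' 4-day test. Dosing was intraperitoneal for 4 days, with four to five mice per group. Parasitemia was counted and inhibition calculated against infected untreated controls. Survey dose 35.5 μmol/kg. ED50/ED90 came from doses of 0.5–10 mg/kg, with parasitemia read on day 4.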

[3] = tested on: Mus musculus; assay: as §1; format: functional; design: concentration or dose not given beside the values; summary of the method: as §2
[4] = tested on: Mus musculus; assay: as §1; format: functional; summary of the method: as §2; remark: listed apart in the source
[5] = tested on: Mus musculus; assay: as §1; format: functional; summary of the method: as §2; remark: listed apart in the source
[6] = tested on: Plasmodium falciparum; assay: In vitro antimalarial activity against Plasmodium falciparum FCB1; format: functional, organism-based
Summary of the method: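 P. falciparum FCB1 (chloroquine-resistant) cultured continuously in human erythrocytes. Ring-synchronized cultures at 1% parasitemia and 1% final hematocrit were exposed to serial dilutions, with methanol or DMSO ≤0.1%. Cultures received [3H]-hypoxanthine and were incubated 48 h at 37 °C. Incorporated radioactivity was compared with drug-free controls, and IC50 was taken by nonlinear regression of log(dose)-response. Mean of three experiments.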

[7] = tested on: Mus musculus; assay: as §1; format: functional; summary of the method: as §2; remark: listed apart in the source
[8] = tested on: Mus musculus; assay: as §1; format: functional; summary of the method: as §2; remark: listed apart in the source
[9] = tested on: Mus musculus; assay: In vivo antimalarial activity against Plasmodium berghei NK173 infected mice (Mus musculus) administered intraperitoneally. at the end of 4 day; format: functional; settings: ip, 96 h
Summary of the method: (§3)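 Female ICR (CD-1) mice (18–20 g), 4–5 per group, infected with P. berghei NK 173 and dosed intraperitoneally for 4 days at 0.5 to 10 mg/kg (Peters protocol). Parasitemia was counted at day 4, and inhibition was calculated against infected untreated controls. ED50 and ED90 were derived from these counts.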

[10] = tested on: Mus musculus; assay: (§4) In vivo antimalarial activity against Plasmodium berghei NK173 infected mice (Mus musculus) administered intraperitoneal. at the end of 4 day; format: functional; summary of the method: as §3
[11] = Plasmatic Half-life after intravenous administration to rat; format: ADME, organism-based; settings: plasma
[12] = tested on: Mus musculus; assay: as §4; format: functional; settings: ip, 96 h; summary of the method: as §2
[13] = tested on: Mus musculus; assay: In vivo antimalarial activity against Plasmodium berghei NK 173 infected mice (Mus musculus) administered i.p. at the end of 4 day; format: functional; summary of the method: as §2
[14] = Mus musculus, ip, 96 h, read-out: ED90

SMILES | half-life [1] [h] | Parasitemia [2] [%] | Parasitemia [3] [%] | Parasitemia [4] [%] | Parasitemia [5] [%] | IC50 [6] [nM] | Parasitemia [7] [%] | Parasitemia [8] [%] | ED50 [9] | ED90 [10] [µM/kg] | ED90 [10, 14] [mg/kg] | half-life [11] [h] | ED50 [12] | ED90 [13] [µM/kg] | ED90 [13, 14] [mg/kg]
C[C@@H]1CC[C@H]2[C@@H](C)[C@](OCc3ccc(C(=O)[O-])cc3)(C(F)(F)F)OC3O[C@]4(C)CC[C@@H]1[C@]32OO4.[Na+] (some centres undefined) | 680 | 25.6 | 25.9 | 26.8 | 34.9 | 10.6 | – | – | – | – | – | – | – | – | –
C[C@@H]1CCC2[C@@H](C)[C@](OCC(F)(F)F)(C(F)(F)F)OC3O[C@]4(C)CCC1[C@]32OO4 (some centres undefined) | 215 | – | 0 | 0 | – | 8.3 | – | – | – | – | – | – | – | – | –
C[C@@H]1CC[C@H]2[C@@H](C)[C@](OCC(=O)O)(C(F)(F)F)OC3O[C@]4(C)CC[C@@H]1[C@]32OO4 (some centres undefined) | – | – | 47.5 | – | – | 30.4 | – | – | – | – | – | – | – | – | –
C[C@@H]1CC[C@H]2[C@@H](C)[C@](OCC(O)CO)(C(F)(F)F)OC3O[C@]4(C)CC[C@@H]1[C@]32OO4 (some centres undefined) | – | – | 2.1 | 12.1 | 28.8 | 0.9 | 46.3 | – | – | – | – | – | – | – | –
COc1ccc(N[C@@]2(C(F)(F)F)OC3O[C@]4(C)CCC5[C@H](C)CCC([C@H]2C)[C@@]35OO4)cc1 (some centres undefined) | 30 | 8.1 | 0 | 0 | 0.1 | 12.3 | – | 0 | – | – | – | – | – | – | –
C[C@@H]1CCC2[C@@H](C)[C@](OO)(C(F)(F)F)OC3O[C@]4(C)CCC1[C@]32OO4 (some centres undefined) | – | 36.8 | 5.5 | 28.3 | 41.7 | 13.2 | – | – | – | – | – | – | – | – | –
COC1O[C@@H]2O[C@]3(C)CCC4[C@H](C)CCC([C@H]1C)[C@]42OO3 (some centres undefined) | – | 48.1 | 2.2 | 5.5 | 39.2 | 3.5 | – | – | 2.5 mg/kg and 8.4 µmol/kg | 28.5 | 8.5 | – | – | – | –
C[C@@H]1CCC2[C@@H](C)[C@@H](O)OC3O[C@]4(C)CCC1[C@]32OO4 (some centres undefined) | – | – | – | – | – | – | – | – | – | – | – | 0.438 | – | – | –
C[C@@H]1CC[C@H]2[C@@H](C)[C@](OCC=O)(C(F)(F)F)OC3O[C@]4(C)CC[C@@H]1[C@]32OO4 (some centres undefined) | – | 46.8 | 0.2 | 7.8 | 26.8 | 21.4 | – | 29.6 | – | – | – | – | – | – | –
CO[C@@]1(C(F)(F)F)OC2O[C@]3(C)CCC4[C@H](C)CCC([C@H]1C)[C@@]24OO3 (some centres undefined) | 660 | – | 0 | 0 | – | 0.8 | 0 | 0 | – | – | – | – | 1.25 mg/kg and 3.4 µmol/kg | 17.5 | 6.4
CCO[C@@]1(C(F)(F)F)OC2O[C@]3(C)CCC4[C@H](C)CCC([C@H]1C)[C@@]24OO3 (some centres undefined) | 500 | – | 0 | 0 | – | 3.3 | 0 | 3.8 | – | – | – | – | – | – | –
C[C@@H]1CC[C@H]2[C@@H](C)[C@](O)(C(F)(F)F)O[C@@H]3O[C@]4(C)CC[C@@H]1[C@]32OO4 | – | – | 4 | 10.7 | – | 9.4 | 22.1 | – | – | – | – | 1.43 | – | – | –
